In brackets after ≈: the same amount, converted by molar mass. Activity calls are given as the source filed them. No cut-off for these calls is given here.
Legend:
[1] = test system: Brugia malayi; assay: Antifilarial activity against adult Brugia malayi after 48 hrs by MTT assay; format: functional, organism-based
In short: (§1)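 Adult female worms were recovered from jird peritoneal cavity 120–150 days after i.p. L3 inoculation. One worm per well sat in 1000 µL RPMI 1640 with antibiotics and 10% FBS, in duplicate, 48 h at 37 °C in CO2. After motility scoring, worms went through the MTT reduction assay. Result is % inhibition of MTT reduction vs untreated control.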

[2] = test system: Brugia malayi; assay: Antifilarial activity against microfilariae Brugia malayi after 48 hrs by MTT assay; format: functional, organism-based; details: for IC50: read-out: IC50
[3] = Cytotoxicity against african green monkey Vero cells after 72 hrs by resazurin dye-based fluorimetric analysis; format: cell-based; details: chlorocebus sabaeus, Vero cells
In short: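 Vero cells were seeded at 10,000 per well and left overnight at 37 °C in CO2. Samples were tested in triplicate from a 300 µg/mL top concentration in 3:1 serial dilutions, with drug-free and cell-free controls. Resazurin was added after 72 h drug exposure for 2–4 h, then read at ex 536/em 588 nm. CC50 was taken from fluorescence vs concentration.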

[4] = Selectivity ratio of CC50 for african green monkey Vero cells to IC50 for adult Brugia malayi; format: ADME, cell-based; details: Vero cells, read-out: Ratio CC50/IC50
In short: (§2)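 SI = CC50 (Vero, resazurin assay) / IC50. IC50 came from % motility inhibition of adult female worms or mf over two-fold dilutions from MIC down to 0.3 µg/mL. It was derived from a concentration vs % motility-inhibition plot.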

[5] = Selectivity ratio of CC50 for african green monkey Vero cells to IC50 for microfilariae Brugia malayi; format: ADME, cell-based; details: Vero cells, read-out: Ratio CC50/IC50; in short: as §2
[6] = test system: Brugia malayi; assay: Antifilarial activity against adult Brugia malayi assessed as inhibition of motility at 31.25 ug/ml incubated for 48 hrs followed by washout measured after 1 hr in the absence of drug by microscopic analysis; format: functional
In short: (§3)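 Single fully motile female worms from jird peritoneal cavity were exposed in duplicate wells (1000 µL RPMI 1640, antibiotics, 10% FBS) to two-fold dilutions from 31.25 µg/mL, 48 h, 37 °C, CO2. Worms were moved to drug-free medium and motility was read microscopically 1 h later. Result is % motility reduction vs untreated control.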

[7] = test system: Brugia malayi; assay: Antifilarial activity against adult Brugia malayi assessed as inhibition of motility at 15.6 ug/ml incubated for 48 hrs followed by washout measured after 1 hr in the absence of drug by microscopic analysis; format: functional; in short: as §3
[8] = test system: Brugia malayi; assay: Antifilarial activity against adult Brugia malayi assessed as inhibition of motility at 7.8 ug/ml incubated for 48 hrs followed by washout measured after 1 hr in the absence of drug by microscopic analysis; format: functional; in short: as §3
[9] = test system: Brugia malayi; assay: Antifilarial activity against adult Brugia malayi assessed as inhibition of motility at 3.9 ug/ml incubated for 48 hrs followed by washout measured after 1 hr in the absence of drug by microscopic analysis; format: functional; in short: as §3
[10] = test system: Brugia malayi; assay: Antifilarial activity against adult Brugia malayi assessed as inhibition of motility at 1.9 ug/ml incubated for 48 hrs followed by washout measured after 1 hr in the absence of drug by microscopic analysis; format: functional; in short: as §3
[11] = test system: Brugia malayi; assay: Antifilarial activity against microfilariae Brugia malayi assessed as inhibition of motility at 31.25 ug/ml incubated for 48 hrs followed by washout measured after 1 hr in the absence of drug by microscopic analysis; format: functional
In short: (§4)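 Microfilariae came from jird peritoneal fluid passed through a 5.0 µm membrane filter. Twenty live mf per well in 200 µL medium, in duplicate, were given two-fold dilutions from 31.25 µg/mL. Incubation matched the adult worms (48 h, 37 °C, CO2). Motility was scored and reported as % reduction vs untreated control.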

[12] = test system: Brugia malayi; assay: Antifilarial activity against microfilariae Brugia malayi assessed as inhibition of motility at 15.6 ug/ml incubated for 48 hrs followed by washout measured after 1 hr in the absence of drug by microscopic analysis; format: functional; in short: as §4
[13] = test system: Brugia malayi; assay: Antifilarial activity against microfilariae Brugia malayi assessed as inhibition of motility at 7.8 ug/ml incubated for 48 hrs followed by washout measured after 1 hr in the absence of drug by microscopic analysis; format: functional; in short: as §4
[14] = test system: Brugia malayi; assay: Antifilarial activity against microfilariae Brugia malayi assessed as inhibition of motility at 3.9 ug/ml incubated for 48 hrs followed by washout measured after 1 hr in the absence of drug by microscopic analysis; format: functional; in short: as §4
[15] = test system: Brugia malayi; assay: Antifilarial activity against microfilariae Brugia malayi assessed as inhibition of motility at 1.9 ug/ml incubated for 48 hrs followed by washout measured after 1 hr in the absence of drug by microscopic analysis; format: functional; in short: as §4
[16] = test system: Brugia malayi; assay: Antifilarial activity against adult Brugia malayi at 31.25 ug/ml by MTT assay relative to control; format: functional; in short: as §1
[17] = test system: Brugia malayi; assay: Antifilarial activity against adult Brugia malayi at 15.6 ug/ml by MTT assay relative to control; format: functional; in short: as §1
[18] = test system: Brugia malayi; assay: Antifilarial activity against adult Brugia malayi at 7.8 ug/ml by MTT assay relative to control; format: functional; in short: as §1
[19] = test system: Brugia malayi; assay: Antifilarial activity against adult Brugia malayi at 3.9 ug/ml by MTT assay relative to control; format: functional; in short: as §1
[20] = test system: Brugia malayi; assay: Antifilarial activity against adult Brugia malayi at 1.9 ug/ml by MTT assay relative to control; format: functional; in short: as §1
[21] = test system: Brugia malayi; assay: Antifilarial activity against adult Brugia malayi infected in jird assessed as worm mortality at 50 mg/kg, ip administered for 5 consecutive days measured on day 51; format: functional; details: route intraperitoneal
In short: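 Jirds carrying intraperitoneally transplanted adult B. malayi (sub-periodic strain), 5 animals per group, dosed daily for 5 days. Killed on day 51 after a 50-day observation period. Worms recovered from the peritoneal cavity and scored microscopically for motility, death or encapsulation, giving % adulticidal activity over untreated control, mean ± SE. Live females teased in PBS pH 7.2 to score uterine-content abnormalities as sterilization.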

[22] = test system: Brugia malayi; assay: Antifilarial activity against adult Brugia malayi infected in jird assessed as sterilized female worm at 50 mg/kg, ip administered for 5 consecutive days measured on day 51; format: functional; details: route intraperitoneal
In short: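 In the i.p.-transplanted adult B. malayi jird model, 50 mg/kg was given i.p. for 5 consecutive days, 5 animals per group. Necropsy on day 51 recovered peritoneal worms. Live females were teased in PBS pH 7.2 and uterine oocytes, eggs and mf checked microscopically for abnormality or death. Result is % sterilized females.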

Compound	MIC [1]	MIC ([2]; Brugia malayi, 48 h)	IC50 ([2]; Brugia malayi, 48 h)	CC50 at 72 h [3]	selectivity ratio [5]	inhibition at 31.25 µg/mL [6]	inhibition at 31.25 µg/mL [11]	inhibition at 15.6 µg/mL [12]	inhibition at 7.8 µg/mL [13]	inhibition at 3.9 µg/mL [14]	inhibition at 31.25 µg/mL [16]	inhibition at 15.6 µg/mL [17]	inhibition at 7.8 µg/mL [18]	inhibition at 3.9 µg/mL [19]	Activity [21]	Activity [22]	inhibition [7]	inhibition [8]	inhibition [9]	also measured
CC/C=C\C/C=C\C/C=C\CCCCCCCC(=O)OC[C@H](CO[C@@H]1O[C@H](CO[C@H]2O[C@H](CO)[C@H](O)[C@H](O)[C@H]2O)[C@H](O)[C@H](O)[C@H]1O)OC(=O)CCCCCCC/C=C\C/C=C\C/C=C\CC	3.9 µg/mL (≈ 4.16 µM)	15.6 µg/mL (≈ 16.6 µM)	1.61 µg/mL (≈ 1.71 µM)	> 100 µg/mL	> 62.2	100%	100%	100%	99%	95%	82.9%	75%	61.8%	52.1%	-58.3%	0%				IC50 [1]: 1.25 µg/mL (≈ 1.33 µM); selectivity ratio [4]: > 80; inhibition at 15.6 µg/mL [7]: 100%; inhibition at 7.8 µg/mL [8]: 100%; inhibition at 3.9 µg/mL [9]: 100%; inhibition at 1.9 µg/mL [10]: 90%; inhibition at 1.9 µg/mL [15]: 60%; inhibition at 1.9 µg/mL [20]: 43.6%
Oc1cc(O)c2c(c1)O[C@H](c1ccc(O)c(O)c1)[C@H](O)C2 [(-)-EPICATECHIN]						50%	50%				34.8%									
IVERMECTIN																				MIC [2]: 125 µg/mL
CC/C=C\C/C=C\C/C=C\CCCCCCCC(=O)OC[C@H](CO[C@@H]1O[C@H](CO[C@H]2O[C@H](CO)[C@H](O)[C@H](O)[C@H]2O)[C@H](O)[C@H](O)[C@H]1O)OC(=O)CCCCCCCCCCCCCCC	inactive	31.2 µg/mL (≈ 34.1 µM)	2.7 µg/mL (≈ 2.95 µM)	> 100 µg/mL	> 37	50%	100%	95%	90%	70%	30%	0%	0%	0%	-45.8%	0%	inactive	inactive	inactive	
Oc1ccc([C@H]2Oc3cc(O)cc(O)c3C[C@H]2O)cc1 [EPIAFZELECHIN (2R,3R)(-)]						50%	59%				14.8%									
CCCCCCCC/C=C\CCCCCCCC(=O)OC[C@H](CO[C@@H]1O[C@H](CO[C@H]2O[C@H](CO)[C@H](O)[C@H](O)[C@H]2O)[C@H](O)[C@H](O)[C@H]1O)OC(=O)CCCCCCCCCCCCCCC	inactive	31.2 µg/mL (≈ 34 µM)	1.05 µg/mL (≈ 1.14 µM)	> 100 µg/mL	> 95.2	50%	100%	99%	90%	80%	24.6%	0%	0%	0%	-54.15%	0%	inactive	inactive	inactive	

Source: ChEMBL document CHEMBL1949569, “Galactolipids from Bauhinia racemosa as a new class of antifilarial agents against human lymphatic filarial parasite, Brugia malayi” (Eur J Med Chem, 2012)
